Results as given in ChEMBL document CHEMBL4017535 (J Med Chem, 2017).

Legend:
Translocator protein = Translocator protein (Homo sapiens, UniProt P30536); test: Antagonist activity at peripheral benzodiazepine receptor (unknown origin)
[1] = Permeability in MDCK cells; format: ADME, cell-based, Canis lupus familiaris; settings: dog, read-out: permeability
[2] = Intrinsic clearance in dog liver microsomes; format: ADME, Canis lupus familiaris, microsome; settings: read-out: CLH (converted)
[3] = molecular target: Bromodomain-containing protein 3 (Homo sapiens, UniProt Q15059); test: Binding affinity to BRD3 BD1 to BD2 (P24 to A416 residues) (unknown origin)
[4] = Intrinsic clearance in monkey liver microsomes; format: ADME, Macaca mulatta, microsome; settings: rhesus monkey, read-out: CLH (converted)
[5] = Intrinsic clearance in mouse liver microsomes; format: ADME, microsome; settings: read-out: CLH (converted)
[6] = molecular target: Bromodomain and WD repeat-containing protein 1 (Homo sapiens, UniProt Q9NSI6); test: Binding affinity to human WDR9(2) (A1310 to E1430 residues) expressed in bacterial expression system by BROMOscan assay
[7] = Intrinsic clearance in monkey hepatocytes; format: ADME, cell-based, Macaca mulatta, Hepatocyte; settings: rhesus monkey, read-out: CLH (converted)
[8] = Oral bioavailability in rat at 1 mg/kg; format: ADME, organism-based; settings: in vivo
In short: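 In rats, 1 mg/kg was given by both IV and PO routes. IV clearance is unbound (Cl_p,u, L/hr/kg). FaFg is taken as F/(1-Clp/Qh), using rat Qh 3.8 L/hr/kg. Unbound plasma fraction was determined in rat plasma.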

[9] = Half life in po dosed dog; format: ADME, organism-based, Canis lupus familiaris; settings: in vivo
[10] = Half life in mouse at 10 mg/kg, po; format: ADME, organism-based; settings: in vivo
[11] = molecular target: T1, Bromodomain-containing protein 4 (Homo sapiens, UniProt O60885); test: Binding affinity to N-terminal His6-tagged human BRD4 BD1 to BD2 (K57 to K550 residues) by isothermal titration calorimetry
[12] = Apparent oral plasma clearance in human at 1 mg; format: ADME
In short: (§1)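 Clinical PK in subjects with cancer after a single 1 mg oral dose, n = 3. Apparent clearance was reported as PO CLp/F in L/hr.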

[13] = Half life in human at 1 mg, po; format: ADME; settings: in vivo; in short: as §1
[14] = Intrinsic clearance in dog hepatocytes; format: ADME, cell-based, Canis lupus familiaris, Hepatocyte; settings: read-out: CLH (converted)
[15] = Plasma clearance in rat at 1 mg/kg, iv; format: ADME, organism-based
[16] = molecular target: Bromodomain-containing protein 7 (Homo sapiens, UniProt Q9NPI1); test: Binding affinity to human BRD7 (L125 to R254 residues) expressed in mammalian expression system by BROMOscan assay
Sequence of Bromodomain-containing protein 7 (Q9NPI1 whole entry, the tested form may be a part): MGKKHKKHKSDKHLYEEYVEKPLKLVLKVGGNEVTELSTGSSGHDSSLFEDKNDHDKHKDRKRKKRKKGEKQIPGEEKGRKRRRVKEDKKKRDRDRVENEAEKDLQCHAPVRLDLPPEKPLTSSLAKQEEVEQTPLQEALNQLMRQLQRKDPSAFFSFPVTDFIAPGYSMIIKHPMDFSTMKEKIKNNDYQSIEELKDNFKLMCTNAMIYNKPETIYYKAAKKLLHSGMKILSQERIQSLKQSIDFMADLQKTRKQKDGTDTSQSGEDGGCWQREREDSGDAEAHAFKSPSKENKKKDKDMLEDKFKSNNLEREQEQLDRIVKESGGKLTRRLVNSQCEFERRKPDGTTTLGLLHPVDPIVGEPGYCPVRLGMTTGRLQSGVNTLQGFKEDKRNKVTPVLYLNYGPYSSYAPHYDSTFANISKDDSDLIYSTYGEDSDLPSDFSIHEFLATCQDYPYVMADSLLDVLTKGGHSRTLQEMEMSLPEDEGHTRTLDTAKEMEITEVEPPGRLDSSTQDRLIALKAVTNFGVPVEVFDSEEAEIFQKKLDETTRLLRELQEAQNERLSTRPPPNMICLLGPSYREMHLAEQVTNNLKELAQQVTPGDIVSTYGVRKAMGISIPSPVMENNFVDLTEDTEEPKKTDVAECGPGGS

[17] = Fraction unbound in rat plasma at 1 uM after 4 hrs by LC-MS/MS method; format: ADME, cell-free
MX1 = test: Antiproliferative activity against human MX1 cells after 72 hrs by Cell Titer Glo assay; format: functional, cell-based; settings: MX1, 72 h
[18] = molecular target: T1, Bromodomain-containing protein 4; test: Inhibition of BRD4 in human H1299 cells assessed as decrease in HPV LCR-E2-EP400-mediated transcriptional repression after 24 hrs by Bright-Glo luciferase reporter gene assay; format: cell-based
[19] = Half life in rat at 1 mg/kg, po; format: ADME, organism-based; settings: in vivo
Rattus norvegicus = test: Oral absorption in rat at 1 mg/kg; format: ADME, organism-based; settings: in vivo
In short: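 Oral absorption is expressed as FaFg, calculated as F/(1-Clp/Qh). Liver blood flow (Qh) was 5.2 L/hr/kg for mouse and 3.8 L/hr/kg for rat. Mouse dosing was 3 mg/kg IV and 10 mg/kg PO; rat dosing was 1 mg/kg IV and PO.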

[20] = molecular target: Bromodomain adjacent to zinc finger domain protein 2B (Homo sapiens, UniProt Q9UIF8); test: Binding affinity to human BAZ2B (S2054 to S2168 residues) expressed in bacterial expression system by BROMOscan assay
Sequence of Bromodomain adjacent to zinc finger domain protein 2B (Q9UIF8 whole entry, the tested form may be a part): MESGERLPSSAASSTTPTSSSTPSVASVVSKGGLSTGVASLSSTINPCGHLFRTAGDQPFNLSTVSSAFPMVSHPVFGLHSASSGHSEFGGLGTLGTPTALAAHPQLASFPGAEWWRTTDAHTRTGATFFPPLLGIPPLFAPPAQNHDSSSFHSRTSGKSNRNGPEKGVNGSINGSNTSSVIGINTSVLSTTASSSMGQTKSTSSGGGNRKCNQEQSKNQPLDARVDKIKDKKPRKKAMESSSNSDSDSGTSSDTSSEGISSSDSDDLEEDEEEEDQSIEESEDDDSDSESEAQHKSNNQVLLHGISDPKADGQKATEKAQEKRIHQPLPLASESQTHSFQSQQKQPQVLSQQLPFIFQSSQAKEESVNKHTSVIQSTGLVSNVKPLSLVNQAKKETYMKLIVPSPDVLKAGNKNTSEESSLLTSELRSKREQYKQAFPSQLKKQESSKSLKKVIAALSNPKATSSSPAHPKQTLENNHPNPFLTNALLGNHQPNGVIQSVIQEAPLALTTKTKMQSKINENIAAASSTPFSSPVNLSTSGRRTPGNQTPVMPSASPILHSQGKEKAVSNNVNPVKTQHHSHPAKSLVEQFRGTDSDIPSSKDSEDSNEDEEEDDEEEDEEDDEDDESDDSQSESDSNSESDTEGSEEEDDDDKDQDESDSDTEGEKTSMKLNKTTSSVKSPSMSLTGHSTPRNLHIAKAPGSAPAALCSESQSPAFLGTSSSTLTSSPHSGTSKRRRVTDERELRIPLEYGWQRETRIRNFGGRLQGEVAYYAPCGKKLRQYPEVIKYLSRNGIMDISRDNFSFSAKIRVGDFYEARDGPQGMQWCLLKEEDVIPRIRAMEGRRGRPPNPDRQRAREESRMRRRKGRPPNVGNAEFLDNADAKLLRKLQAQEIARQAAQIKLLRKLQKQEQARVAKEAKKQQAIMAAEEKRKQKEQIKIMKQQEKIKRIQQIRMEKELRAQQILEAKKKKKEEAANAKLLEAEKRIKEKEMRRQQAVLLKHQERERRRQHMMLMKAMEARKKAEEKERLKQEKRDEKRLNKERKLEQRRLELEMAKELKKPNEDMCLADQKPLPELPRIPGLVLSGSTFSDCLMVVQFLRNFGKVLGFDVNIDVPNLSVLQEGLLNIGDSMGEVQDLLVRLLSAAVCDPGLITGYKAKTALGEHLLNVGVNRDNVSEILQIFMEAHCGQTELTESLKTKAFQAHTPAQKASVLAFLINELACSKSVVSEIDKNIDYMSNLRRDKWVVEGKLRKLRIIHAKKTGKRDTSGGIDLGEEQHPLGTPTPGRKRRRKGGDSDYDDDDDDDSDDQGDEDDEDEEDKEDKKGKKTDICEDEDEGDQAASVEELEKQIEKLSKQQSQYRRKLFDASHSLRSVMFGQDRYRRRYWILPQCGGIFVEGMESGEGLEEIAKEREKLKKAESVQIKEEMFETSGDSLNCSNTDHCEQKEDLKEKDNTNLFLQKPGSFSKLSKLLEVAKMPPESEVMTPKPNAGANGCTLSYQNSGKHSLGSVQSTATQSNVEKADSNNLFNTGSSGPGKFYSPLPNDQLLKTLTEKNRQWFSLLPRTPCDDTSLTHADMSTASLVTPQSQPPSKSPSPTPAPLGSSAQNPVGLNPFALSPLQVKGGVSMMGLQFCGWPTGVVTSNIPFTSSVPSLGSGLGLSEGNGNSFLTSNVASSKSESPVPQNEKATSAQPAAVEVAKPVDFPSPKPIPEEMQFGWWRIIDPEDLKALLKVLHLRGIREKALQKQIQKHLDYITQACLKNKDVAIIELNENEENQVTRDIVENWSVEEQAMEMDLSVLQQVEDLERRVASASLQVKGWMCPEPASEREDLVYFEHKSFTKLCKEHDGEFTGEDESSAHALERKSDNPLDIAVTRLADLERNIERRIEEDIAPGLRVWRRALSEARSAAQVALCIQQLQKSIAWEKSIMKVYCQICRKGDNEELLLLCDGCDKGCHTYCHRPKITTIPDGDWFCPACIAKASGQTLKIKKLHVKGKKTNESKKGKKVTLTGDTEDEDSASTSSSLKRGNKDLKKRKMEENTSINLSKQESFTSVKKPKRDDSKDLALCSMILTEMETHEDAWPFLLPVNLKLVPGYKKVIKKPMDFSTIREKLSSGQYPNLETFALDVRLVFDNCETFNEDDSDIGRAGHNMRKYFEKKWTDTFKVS

Liver [21] = test: Unbound intrinsic clearance in mouse liver microsomes; format: ADME, microsome
In short: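 Liver microsome stability is expressed as unbound intrinsic clearance, Cl_int,u, in L/hr/kg. Dextromethorphan served as the in-house low-clearance reference control and verapamil as the high-clearance reference control.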

Protein polybromo-1 = Protein polybromo-1 (Homo sapiens, UniProt Q86U86); test: Binding affinity to human PBRM1 bromodomain-2 (S178 to E291 residues) expressed in bacterial expression system by BROMOscan assay
Sequence of Protein polybromo-1 (Q86U86 whole entry, the tested form may be a part): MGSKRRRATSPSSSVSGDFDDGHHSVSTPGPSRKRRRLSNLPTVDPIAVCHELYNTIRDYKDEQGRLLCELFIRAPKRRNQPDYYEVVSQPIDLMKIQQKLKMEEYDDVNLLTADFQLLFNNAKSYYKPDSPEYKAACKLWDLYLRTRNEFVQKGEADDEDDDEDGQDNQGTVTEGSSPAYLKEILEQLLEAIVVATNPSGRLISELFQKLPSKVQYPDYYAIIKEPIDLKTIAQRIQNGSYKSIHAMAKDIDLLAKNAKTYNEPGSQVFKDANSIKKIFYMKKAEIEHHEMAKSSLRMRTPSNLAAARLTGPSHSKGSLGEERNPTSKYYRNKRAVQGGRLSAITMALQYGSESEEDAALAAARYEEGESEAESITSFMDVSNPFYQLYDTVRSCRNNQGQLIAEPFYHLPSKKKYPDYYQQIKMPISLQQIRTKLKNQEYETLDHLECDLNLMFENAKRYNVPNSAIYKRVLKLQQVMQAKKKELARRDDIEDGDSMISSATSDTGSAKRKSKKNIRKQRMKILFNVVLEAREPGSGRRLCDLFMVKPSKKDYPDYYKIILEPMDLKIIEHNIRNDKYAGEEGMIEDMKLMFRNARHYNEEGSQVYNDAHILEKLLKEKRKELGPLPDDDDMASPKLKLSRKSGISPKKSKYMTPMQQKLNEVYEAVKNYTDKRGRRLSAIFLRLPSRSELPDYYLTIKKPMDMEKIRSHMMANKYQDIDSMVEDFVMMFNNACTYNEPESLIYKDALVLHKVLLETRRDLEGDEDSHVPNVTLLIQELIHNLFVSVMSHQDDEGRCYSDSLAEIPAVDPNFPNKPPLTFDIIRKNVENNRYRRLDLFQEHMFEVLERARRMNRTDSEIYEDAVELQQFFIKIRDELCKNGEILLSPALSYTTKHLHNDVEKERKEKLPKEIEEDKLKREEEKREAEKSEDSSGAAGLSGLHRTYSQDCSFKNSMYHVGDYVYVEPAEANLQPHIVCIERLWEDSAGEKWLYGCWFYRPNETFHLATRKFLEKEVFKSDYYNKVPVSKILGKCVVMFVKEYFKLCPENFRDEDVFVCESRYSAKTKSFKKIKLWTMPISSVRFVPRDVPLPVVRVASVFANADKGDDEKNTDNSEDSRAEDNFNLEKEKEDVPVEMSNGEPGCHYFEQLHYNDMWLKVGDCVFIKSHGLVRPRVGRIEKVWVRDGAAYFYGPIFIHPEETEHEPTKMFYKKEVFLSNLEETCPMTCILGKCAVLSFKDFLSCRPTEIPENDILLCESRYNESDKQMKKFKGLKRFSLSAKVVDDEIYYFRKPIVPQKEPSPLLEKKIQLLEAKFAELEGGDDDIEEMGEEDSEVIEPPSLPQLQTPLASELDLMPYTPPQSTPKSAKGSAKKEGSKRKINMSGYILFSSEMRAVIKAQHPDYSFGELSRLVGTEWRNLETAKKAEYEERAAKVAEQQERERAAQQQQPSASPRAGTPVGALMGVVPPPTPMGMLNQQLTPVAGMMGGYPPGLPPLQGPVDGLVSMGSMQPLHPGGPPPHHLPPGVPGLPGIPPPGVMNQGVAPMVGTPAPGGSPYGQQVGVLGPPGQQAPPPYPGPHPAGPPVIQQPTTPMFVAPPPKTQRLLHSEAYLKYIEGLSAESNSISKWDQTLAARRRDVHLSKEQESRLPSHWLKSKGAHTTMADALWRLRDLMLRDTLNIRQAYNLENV

[22] = molecular target: Bromodomain and PHD finger-containing protein 3 (Homo sapiens, UniProt Q9ULD4); test: Binding affinity to human BRPF3 (E588 to G701 residues) expressed in bacterial expression system by BROMOscan assay
[23] = molecular target: Histone acetyltransferase KAT2B (Homo sapiens, UniProt Q92831); test: Binding affinity to human PCAF (G715 to D831 residues) expressed in mammalian expression system by BROMOscan assay
[24] = molecular target: Translocator protein (Rattus norvegicus) (UniProt P16257); test: Displacement of [3H]PK-11195 from peripheral benzodiazepine receptor in rat heart at 10 uM
Sequence of Translocator protein (Rattus norvegicus) (P16257 whole entry, looked up, the tested form may be a part): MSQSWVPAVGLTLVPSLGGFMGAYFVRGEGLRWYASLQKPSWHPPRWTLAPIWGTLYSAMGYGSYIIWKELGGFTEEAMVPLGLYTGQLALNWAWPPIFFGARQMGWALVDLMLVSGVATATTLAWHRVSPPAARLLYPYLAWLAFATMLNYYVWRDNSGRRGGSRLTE

[25] = molecular target: Bromodomain adjacent to zinc finger domain protein 2A (Homo sapiens, UniProt Q9UIF9); test: Binding affinity to human BAZ2A (M1792 to L1905 residues) expressed in bacterial expression system by BROMOscan assay
[26] = molecular target: Adenosine receptor A1 (Homo sapiens) (UniProt P30542); test: Displacement of [3H]-DPCPX from recombinant human adenosine A1 receptor expressed in CHO cells at 10 uM; format: cell-based
Mus musculus [27] = test: Unbound AUC in mouse at 10 mg/kg, po; format: ADME, organism-based; settings: in vivo
In short: (§2)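 Mouse PK: 3 mg/kg IV and 10 mg/kg PO. Clearance is expressed unbound, Cl_p,u in L/hr/kg. AUC is unbound, in µM*hr. FaFg is computed as F/(1-Clp/Qh), with mouse liver blood flow Qh 5.2 L/hr/kg. Unbound plasma fraction was measured separately.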

Mus musculus [28] = test: Plasma unbound clearance in mouse at 3 mg/kg, iv; format: ADME, organism-based; settings: in vivo; in short: as §2
Liver [29] = test: Unbound intrinsic clearance in rat liver microsomes at 10 uM preincubated for 5 mins followed by NADPH addition measured after 60 mins by HPLC-UV-MS analysis; format: ADME, microsome; settings: 1 h
[30] = Oral bioavailability in mouse at 10 mg/kg; format: ADME, organism-based; settings: in vivo; in short: as §2
[31] = Plasma clearance in iv dosed monkey; format: ADME, organism-based, Macaca mulatta; settings: rhesus monkey

Sequence of Translocator protein (P30536 whole entry): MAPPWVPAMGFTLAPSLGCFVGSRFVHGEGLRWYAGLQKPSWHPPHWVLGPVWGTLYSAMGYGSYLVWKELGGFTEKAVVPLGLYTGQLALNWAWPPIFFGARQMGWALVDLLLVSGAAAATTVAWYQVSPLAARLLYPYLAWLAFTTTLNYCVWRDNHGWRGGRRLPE

`CCS(=O)(=O)Nc1ccc(Oc2ccc(F)cc2F)c(-c2cn(C)c(=O)c3[nH]ccc23)c1` [MIVEBRESIB] showed an IC50 (Translocator protein) of 800 nM, a Papp [1] of 29 ×10⁻⁶ cm/s and a CLint scaled [2] of 51.7 mL/min/kg. The Ki [3] was 12.2 nM, the CLint scaled [4] was 38.3 mL/min/kg and the CLint scaled [5] was 138 mL/min/kg. The Kd [6] was over 1000 nM, the CLint scaled [7] was 51.7 mL/min/kg and the bioavailability [8] was 65%. It also gave a half-life [9] of 5.8 h, a half-life [10] of 2.7 h and a Kd [11] of under 10 nM. The CL/F [12] was 83.8 mL/min, the half-life [13] was 25.1 h and the CLint scaled [14] was 35 mL/min/kg. The clearance [15] was 10 mL/min/kg, the Kd [16] was over 1000 nM and the fraction unbound at 4 h, 1 µM [17] was 0.023. For the same compound, the EC50 (MX1) was 13 nM, the EC50 [18] was 20 nM and the half-life [19] was 2.6 h. It also gave a FaFg (Rattus norvegicus) of 0.77, a Kd [20] of over 1000 nM and a CL free (Liver [21]) of 550 mL/min/kg. For the same compound, the Kd (Protein polybromo-1) was over 1000 nM, the Kd [22] was over 1000 nM and the Kd [23] was over 1000 nM. It also gave an inhibition [24] of 86%, a Kd [25] of over 1000 nM and an inhibition [26] of 97%. It also gave a fAUC (Mus musculus [27]) of 0.63 µM·h, a clearance (Mus musculus [28]) of 317 mL/min/kg and a CL free (Liver [29]) of under 81.7 mL/min/kg. For the same compound, the bioavailability [30] was 68 to 83% and the clearance [31] was 5.5 mL/min/kg.
